Source: PMC9233244 (Diabetes, 2022)

B1: GDF15: recombinant human GDF15, cytokine used as aversive agent (protein, UniProt Q99988 195-308, looked up)
Growth/differentiation factor …: ARARNGDHCPLGPGRCCRLHTVRASLEDLGWADWVLSPREVQVTMCIGACPSQFRAANMHAQIKTSLHRLKPDTVPAPCCVPASYNPMVLIQKTDTGVSLQTYDDLLAKDCHCI

Assays:
Assay type in all cases: in vivo, mouse
obese high-fat-fed mice = experiment: body weight and food intake in obese high-fat-fed mice
WT and Gipr−/− mice = experiment: intraperitoneal glucose tolerance test in WT and Gipr−/− mice
[1] = test system: brain neuronal activity (cFos); experiment: whole-brain cFos analysis; details: 120 min
In short: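 Chow-fed male C57BL/6J mice were acclimated with daily s.c. PBS for 4 days. On day 5 they received s.c. GIPR agonist (10 nmol/kg), PYY analog (100 nmol/kg), GDF15 (2 nmol/kg) or combinations. Mice were formalin-perfused 120 min post-dose, and brains were iDISCO+-cleared, cFos-immunostained (rabbit, 1:200), light-sheet imaged and registered. Counts came from voxel-based statistics within PBN_D/PBN_V hotspots defined by averaged PYY- and GDF15-group signal. Vehicle n = 8.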

[2] = agent alone, dosed once daily, 72-h dosing period, n = 6 per group

Molecule | weight loss in combination with the LAPYY analog (obese high-fat-fed mice; LAGIPRA 10 nmol/kg plus LAPYY analog, once daily) | body weight (obese high-fat-fed mice; [2]) | food intake (obese high-fat-fed mice; [2]) | blood glucose in intraperitoneal glucose tolerance test (WT and Gipr−/− mice) | number of cFos+ cells in the BST [1] | number of cFos+ cells in the NTS and DMX [1] | brain regions with decreased cFos expression ([1]; GDF15 2 nmol/kg s.c., vs vehicle, n = 8) | brain regions with increased cFos expression ([1]; GIPRA 10, PYY 100, GDF15 2 nmol/kg s.c., vs vehicle, n = 8)
LAGIPRA | only delivered greater weight loss in combination with a low dose of the LAPYY analog | reduced | reduced | lowering blood glucose |  |  |  | 
B1 |  |  |  |  | increased numbers | increased number | decreased cFos expression in nine regions | increased cFos expression in seven brain areas
